High-throughput results as filed in PubChem BioAssay.
Rows were chosen to be rich in hits. Some 2.2% of all compounds tested hit in one or more screens of this group.
PfM18AAP inh-1: blocks P. falciparum M18 aspartyl aminopeptidase | inhibition, % at 7.35 µM | 1.2% of 290,000 active | recombinant PfM18AAP, H-Glu-NHMec fluorogenic cleavage | AID 1822;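 active = inhibition above the campaign mean inhibition over all tested compounds plus 3 SD, cut at about 28% in these data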;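 note: 0% = plate median of test compound wells and 100% = 2 mM ZnCl2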
Neddyl block: cullin neddylation inhibition. P61081+Q13564. inhibition, % at 25 µM. 0.58% of 360,000 active. TR-FRET cullin neddylation, biochemical; in the data active = inhibition above about 36%
PfG6PD inh: PfG6PD (Plasmodium falciparum) enzyme inhibition; PfGluPho enzyme, NADPH resazurin-diaphorase fluorescence; inhibition, % at 20 µM; 0.78% of 350,000 active;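 active = inhibition reaching at least a set limit at 20 µM in the primary screen, cut at about 59% in these data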;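 note: 0% = DMSO wells with substrate and 100% = DMSO wells lacking glucose-6-phosphate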
HKDC1 inh: HKDC1 (human) hexokinase inhibition | Q2TB90 | recombinant HKDC1, G6PDH/diaphorase resazurin coupled fluorescence | inhibition, % at 20 µM | 0.16% of 340,000 active | AID 493160;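 active = inhibition above about 35% when tested at 20 µM, limit read from the data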;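 note: plate controls were DMSO wells with enzyme for no effect and DMSO wells lacking enzyme for full effect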
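Test system: recombinant HKDC1 (HK5) hexokinase enzyme, produced in-house / Doses: 20 µM test compound, 1% DMSO / Timing: 90 min, room temperature / Detection: G6PDH/diaphorase-coupled fluorescence, 1 mM NADP, 100 µM resazurin, 525/613 nm / Control set: DMSO wells with and without enzyme mix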
PfM18AAP inh-2: confirmation of Plasmodium falciparum M18 aspartyl aminopeptidase inhibitors. shares compounds with PfM18AAP inh-1. recombinant PfM18AAP, H-Glu-NHMec fluorogenic cleavage. inhibition, % at 7.35 µM. 28% of 2,400 active. AID 2170;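 active = mean inhibition over replicate wells above the hit cutoff set for the earlier primary screen, cut at about 29% in these data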;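 note: 0% = median of test compound wells and 100% = 2 mM ZnCl2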
CTSL1 confirm: counter-screen for PFM18AAP inhibitors: confirmation of human cathepsin L inhibitors; shares compounds with PfM18AAP inh-1; purified cathepsin L1, Z-Leu-Arg-MCA fluorescence; inhibition, % at 5.96 µM; 2,400 tested, under 10 active; AID 2178;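 active = average inhibition across replicates above the hit cutoff set in the earlier primary screen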;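 note: 0% = median of test compound wells and 100% = Z-Phe-Ala-diazomethylketone 1 µM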
Target sequence (P07711 whole entry, looked up): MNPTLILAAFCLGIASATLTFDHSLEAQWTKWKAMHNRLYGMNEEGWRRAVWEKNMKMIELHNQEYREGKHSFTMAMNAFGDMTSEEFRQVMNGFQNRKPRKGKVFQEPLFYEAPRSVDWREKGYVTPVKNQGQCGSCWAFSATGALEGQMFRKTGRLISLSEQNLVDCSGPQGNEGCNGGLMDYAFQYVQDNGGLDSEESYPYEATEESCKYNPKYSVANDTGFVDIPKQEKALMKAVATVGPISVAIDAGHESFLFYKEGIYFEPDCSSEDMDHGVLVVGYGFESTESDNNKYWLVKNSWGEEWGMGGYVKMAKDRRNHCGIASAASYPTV
Starred values were filed as active, the others as inactive; . = not tested or not shown.

SMILES	PfM18AAP inh-1	Neddyl block	PfG6PD inh	HKDC1 inh	PfM18AAP inh-2	CTSL1 confirm
CCC(=O)Nc1nc2ccc(NC(=O)COc3ccccc3)cc2s1	43*	-36	-3	-5	-42	-10
CC(=O)c1cccc(NC(=O)c2ccc(N(Cc3ccc(C)cc3)S(C)(=O)=O)cc2)c1	-2	4	2	0	.	.
CNC(=O)c1c(NC(=O)c2ccc(S(=O)(=O)N3CC(C)OC(C)C3)cc2)sc2c1CCN(C(C)C)C2 (stereo unspecified)	-7	-15	12	-3	.	.
COc1ccc(-c2cc(C(=O)N3CCN(c4ccccn4)CC3)c3ccccc3n2)cc1	2	34	10	-4	.	.
CC(=O)O/N=C/c1c(NCc2ccccc2)nc2c(C)cccn2c1=O	-1	32	34	2	.	.
O=C(c1ccc2ccccc2n1)N1CCN(S(=O)(=O)c2ccccc2)CC1	.	14	1	-5	.	.
Cc1ccc(-n2c(Cc3cccn3C)nnc2SCC(=O)Nc2ccc3c(c2)OCO3)cc1	9	6	9	-8	.	.
CCOC(=O)C1=C(CS(=O)(=O)c2ccc(C)cc2)NC(=O)NC1c1cc(OC)c(O)c(OC)c1 (stereo unspecified)	7	-1	26	0	.	.
Cc1c(Br)c(O)c(Br)c2sc(=O)oc12	36*	-4	12	23	-34	0
O=c1c2ccccc2nc2sc3ccccc3n12	6	-151	-4	1	.	.
Cc1ccccc1C(=O)N1CCN(c2nc(N3CCOCC3)nc(N3CCOCC3)n2)CC1	3	-4	-12	5	.	.
Cc1ccc(-n2cccc2/C=N/n2cnnc2)cc1Cl	39*	-18	21	-1	-39	-4
O=C(CCCN1C(=O)/C(=C/c2ccccc2Cl)SC1=S)NCCCN1CCOCC1	0	-31	-12	-1	.	.
C=CCc1c(C)nc(-c2ccccc2)nc1N/N=C(\C)c1ccccc1	37*	0	14	-2	-27	0
O=C(NC1CCC(O)CC1)c1ccc(-c2ccc([N+](=O)[O-])cc2)o1 (stereo unspecified)	33*	-15	24	-3	-120	3
COCC1CCCCN1C(=O)c1ccc2nc(Cc3ccc(OC)c(OC)c3)oc2c1 (stereo unspecified)	1	-7	3	-13	.	.
Cc1ccc(NC2=CC(=O)C(=O)c3ccccc32)cc1	-1	-58	15	27	.	.
Oc1cccc2oc(=S)[nH]c12	.	1	8	-4	.	.
O=C(Nc1ccc(N2CCOCC2)c(S(=O)(=O)Nc2ccc(Cl)cc2)c1)c1ccc(=O)[nH]n1	.	-55	8	7	.	.
COc1ccccc1C(=O)Nc1ccc(OCC(=O)N2CC(C)OC(C)C2)cc1 (stereo unspecified)	.	11	9	6	.	.
O=c1[nH]c2cc3c(cc2cc1CN(CCN1CCOCC1)C(=S)NCC1CCCO1)OCO3 (stereo unspecified)	41*	.	-1	-8	-36	0
COc1ccc(NC(=S)c2ccc3ccccc3n2)cc1	47*	-21	57	0	4	-5
Cc1cc(NC(=O)CSc2nnc(Cc3ccccc3)o2)no1	40*	-1	-9	-8	-35	2
CCOC(=O)c1sc(N=NC2=C(O)CCCC2=O)c(C(=O)OCC)c1C	35*	-39	5	4	-41	2
O=C(COC(=O)c1c(F)cccc1Cl)NCC1CCCCC1	.	3	0	4	.	.
SMILES	PfM18AAP inh-1	Neddyl block	PfG6PD inh	HKDC1 inh	PfM18AAP inh-2	CTSL1 confirm
Cc1ncc(CO)c(/C=N/Nc2ccc(C(F)(F)F)cn2)c1O	48*	17	-22	-5	-26	1
CCCC(=O)N(c1ccc2oc(=O)sc2c1)S(=O)(=O)c1ccccc1	33*	1	-1	-26	-18	-1
CNC(=S)NNC(=O)c1cn(C)nc1C	32*	0	2	-7	19	-4
CC(=O)Nc1ccc(C(=O)NCCCOC(C)C)cc1	-14	17	10	-4	.	.
COc1ccc(C(=O)n2cnc(N)n2)cc1	34*	-4	-1	-3	54*	-1
O=c1oc2c(-c3ccc([N+](=O)[O-])cc3)cc(O)cc2s1	33*	-14	32	11	-11	-2
O=C(/C=C/c1cccc(Cl)c1)c1nc2ccccc2[nH]1	32*	.	17	28	14	5
CCN(CC)c1ccc(-n2c(C)cc(C=O)c2C)cc1	33*	4	11	-4	-47	0
CCOC(=O)Cc1csc(NC(=O)CSc2nnc(-c3ccc(NS(=O)(=O)CC)cc3)o2)n1	39*	-1	-9	8	-13	4
O=C(NC(=S)Nn1cnnc1)c1ccccc1Br	79*	0	29	-3	78*	-6
